According to ChEMBL document CHEMBL4513216, “Probing the Open Global Health Chemical Diversity Library for Multistage-Active Starting Points for Next-Generation Antimalarials” (ACS Infect Dis, 2020):

Assay: Toxicity liver stage against HepG2, at 10uM
Format: cell-based
Parameters: test concentration 10 uM, cell line HepG2-A16-CD81EGFP
Conditions: human, HepG2-A16-CD81EGFP cells; read-out: INHIBITION
Method in brief: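 Uninfected HepG2-A16-CD81EGFP cells, 3 × 10^3 per well, 1536-well, plated on prespotted compound at 10 μM final, parasite-free screening media added to match infected plates; puromycin 10 μM positive, DMSO 0.5% negative; run in parallel with 48 h PbLuc assay at 37 °C, 5% CO2; viability by CellTiter-Glo luminescence, normalized to controls.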

| SMILES | cytotoxicity at 10 µM |
| --- | --- |
| Cn1nc(C(=O)N2CC(Oc3nc4c(Cl)cccc4s3)C2)ccc1=O | 1.48% |
| CN(C)C(=O)N1CCC2(C1)CN(c1cccnc1)C(=O)CN2C (stereo not given) | 6.96% |
| CN(C)CCO[C@@H]1CC[C@H]2[C@H]1OCCN2C(=O)c1ccncc1 | 5% |
| COc1cc(C2SCC(=O)Nc3ccsc32)cc(OC)c1OC (stereo not given) | -1.88% |
| O=C(O)c1cc(C2CC2)nc2c(Cl)cnn12 | 8.63% |
| c1ccc(C2Cn3ccnc3CN2Cc2ncc[nH]2)cc1 (stereo not given) | -2.8% |
| CCOc1ccc(CN2CCOCC2c2[nH]ncc2C)cc1CO (stereo not given) | -2.92% |
| Cn1ccc2cc(CC3COCCN(C(=O)c4cccnc4)C3)ccc21 (stereo not given) | 7.24% |
| CC(=O)N1CCC1c1cc(N2CCSCC2)nc(C)n1 (stereo not given) | 6.53% |
| CCc1nc(N2CCOCC2)ncc1C(=O)NC(c1cccs1)C(C)C (stereo not given) | 12.3% |
| Cc1c(C(=O)N[C@@H]2CC[C@@H](N3CCCC3)[C@@H]2O)[nH]c2ccc(F)cc12 | -1.85% |
| COc1ccc2[nH]cc(C(=O)N3C[C@@H](O)[C@H](N4CCOCC4)C3)c2c1 | -9.06% |
| CNCC(=O)N1CCC(c2cccc(Oc3ccccc3)n2)CC1 | -11.7% |
| CNC(=O)c1cn[nH]c1C1CCN(Cc2ccccc2OC)C1 (stereo not given) | 7.16% |
| Cc1cc(N)nc(C2(C)CCCN2C(=O)Cc2ccc(F)cc2)n1 (stereo not given) | -27.5% |
| CCCNC(=O)C1(CC2CC(c3ccccc3OC)=NO2)CCOCC1 (stereo not given) | 21.8% |
| CCC(=O)N1CCC(Cc2ccccc2-c2ccccc2F)(C(N)=O)C1 (stereo not given) | -10.8% |
| CC(=O)N1CCCC(c2ccc(Br)cn2)C1 (stereo not given) | -24.1% |
| Cc1cc(C)nc(Nc2cncc(C3CCCN(S(C)(=O)=O)C3)n2)n1 (stereo not given) | -16.1% |
| CCc1cccc2cc(CNCCCN3CCOCC3)c(=O)[nH]c12 | -0.918% |
| CCCn1ncc(CN2C[C@@H]3CCCN3C[C@@H]2Cc2ccccc2)c1C | -8.16% |
| O=S(=O)(c1cccs1)N1CCCCC1c1ccn[nH]1 (stereo not given) | -3% |
| COc1cccc(CN2CCC(c3nnc(-c4cnc(C)cn4)o3)C2)c1 (stereo not given) | -10.4% |
| COCC(C)(C)NC(=O)CC(c1ccccc1)C(F)(F)F (stereo not given) | -50.1% |
| CCCc1nn(Cc2csc(C(C)C)n2)c(=O)o1 | -47.7% |
| c1nc2c(c(N3CCCC(Cn4cncn4)C3)n1)CCC2 (stereo not given) | 52.4% |
| CNC(=O)Cn1ccc2ccc(NC(=O)C(C)CSC)cc21 (stereo not given) | -1.1% |
| CC(C)c1nc(CC(=O)Nc2cnccc2O)cs1 | 9.89% |

| SMILES | cytotoxicity at 10 µM |
| --- | --- |
| Cc1cccc(C(=O)NCCNS(=O)(=O)c2cccs2)c1C | -0.642% |
| CCCC(C)C(=O)Nc1ccc(OC)nc1N1CCN(C(C)=O)CC1 (stereo not given) | -5.46% |
| COc1ccc(C(=O)NS(=O)(=O)c2cncc(Br)c2)c(OC)c1 | -0.402% |
| O=C(CNC(=O)Nc1cccc(Cl)c1SC(F)F)NC1CC1 | 0.797% |
| CC(OCC(F)(F)F)C(=O)N1CCOCC1 (stereo not given) | -11.9% |
| Cc1cnn(CC2CCCN2C(=O)Cc2c(C)noc2C)c1 (stereo not given) | 0.983% |
| C=C(C)CN1CCOC(Cn2cncn2)C1 (stereo not given) | -52% |
| CCCc1nc(Cn2c(=O)n(C)c3ccccc32)no1 | -43% |
| COc1ccccc1C1(CNCc2ccc(C#N)cc2)CCOCC1 | 7.62% |
| O=C1CCCN1c1cccc(CNCc2nc(C3CC3)no2)c1 | -7.11% |
| CCC(CNC(=O)N1CCOCC2(CCOCC2)C1)c1ccccc1 (stereo not given) | 5.17% |
| COCC(NC(=O)NCc1ccc(C)c(F)c1)c1ccco1 (stereo not given) | 4.96% |
| CC(C)(C)c1nnc(CN2CCC(c3cc4ccccc4[nH]3)CC2)o1 | 24.3% |
| NC(=O)C(CNC(=O)Cc1ccc(F)cc1)Cc1ccc(F)cc1 (stereo not given) | 3.02% |
| Cc1nccc(NCc2cncc3c2CCN(CCN(C)C)C3)n1 | -104% |
| CN(C)C(=O)CO[C@H]1CO[C@@]2(CCN(Cc3ccoc3)C2)C1 | -111% |
| CCn1c(C)nnc1SCCn1cc(-c2nccs2)nn1 | 2.91% |
| Cc1nnc(SCC(=O)N2CCc3[nH]nc(C4CCC4)c3C2)o1 | -7.09% |
| Cc1cc(C(=O)N(Cc2c(C)nn(C)c2C)C(C)C)nc(C)n1 | -9.85% |
| OC[C@H]1CN(C2Cc3ccccc3C2)C[C@H]1CN1CCC(O)CC1 | 0.0255% |
| CCNC(=O)[C@@H]1C[C@H](NC(=O)c2cc(=O)[nH]c3ccc(C)cc23)CN1C | 7.44% |
| CCC(CC)C(=O)N1CCC2(CC1)c1ccccc1[C@@H](OC)[C@@H]2O | 6.75% |
| N#Cc1ccccc1CC1CCCS(=O)(=O)C1 (stereo not given) | -3.11% |
| Cc1cc(N[C@@H](CO)c2ccccc2)n2nc(C)c(C)c2n1 | -0.054% |
| CCc1c(O)nc(SC(C)CC)n(-c2ccccc2)c1=O (stereo not given) | 4.22% |
| Cn1ncc2c(NCCn3cccc3)nc(C3CCCC3)nc21 | 3.07% |
| COc1ncc(-c2cc(-c3ccn(C)c3)nc(N)c2C#N)cn1 | 0.471% |
